Measurements as given in ChEMBL document CHEMBL1138239, “Probing molecular interactions within class II MHC Aq/glycopeptide/T-cell receptor complexes associated with collagen-induced arthritis” (2007).
*1 amine or outer side, *2 acyl side, *3 side chain or, on linkers, in order; H or OH if unused. Where a SMILES comes first, the peptide text is derived from it. [ ]: non-standard residue; d: D form. X4 = NC[C@@H](CC[C@H](N[*:1])C(=O)[*:2])O[C@@H]1O[C@H](CO)[C@H](O)[C@H](O)[C@H]1O; X2 = C[C@H](N[*:1])C(=O)CCC(=O)[*:2]; X5 = C[C@@H](/C=C/CC(=O)[*:2])N[*:1]

Assays:
Format in all cases: functional, Mus musculus
[1] = Induction of immune response of T-cell HD13.9 hybridoma in presence of antigen-presenting spleen cells expressing Aq assessed as drug concentration required to induce IL2 secretion after 24 hrs by ELISA
How it was run: (§1)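 5 × 10⁴ hybridoma cells co-cultured with 5 × 10⁵ syngeneic spleen cells and glycopeptide at 0, 0.00128, 0.0064, 0.032, 0.16, 0.8, 4, 20 µM for 24 h. Supernatant frozen, then IL-2 measured by sandwich ELISA (rat anti-mouse IL-2 capture and biotin detection, DELFIA read-out) against a recombinant mouse IL-2 standard. Score is the lowest concentration giving IL-2 at 6% of the maximal response to the native CII259-273 glycopeptide reference.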

[2] = Induction of immune response of T-cell HD13.10 hybridoma in presence of antigen-presenting spleen cells expressing Aq assessed as drug concentration required to induce IL2 secretion after 24 hrs by ELISA; how it was run: as §1
[3] = Induction of immune response of T-cell HNC.1 hybridoma in presence of antigen-presenting spleen cells expressing Aq assessed as drug concentration required to induce IL2 secretion after 24 hrs by ELISA; how it was run: as §1
[4] = Induction of immune response of T-cell HCQ.2 hybridoma in presence of antigen-presenting spleen cells expressing Aq assessed as drug concentration required to induce IL2 secretion after 24 hrs by ELISA; how it was run: as §1
[5] = Induction of immune response of T-cell HCQ.3 hybridoma in presence of antigen-presenting spleen cells expressing Aq assessed as drug concentration required to induce IL2 secretion after 24 hrs by ELISA; how it was run: as §1
[6] = Induction of immune response of T-cell HCQ.6 hybridoma in presence of antigen-presenting spleen cells expressing Aq assessed as drug concentration required to induce IL2 secretion after 24 hrs by ELISA; how it was run: as §1
[7] = Induction of immune response of T-cell HMIR.2 hybridoma in presence of antigen-presenting spleen cells expressing Aq assessed as drug concentration required to induce IL2 secretion after 24 hrs by ELISA; how it was run: as §1
[8] = Induction of immune response of T-cell 22a1-7E hybridoma in presence of antigen-presenting spleen cells expressing Aq assessed as drug concentration required to induce IL2 secretion after 24 hrs by ELISA; how it was run: as §1

Compound	Activity [1] [µM]	Activity [2] [µM]	Activity [3] [µM]	Activity [4] [µM]	Activity [5] [µM]	Activity [6] [µM]	Activity [7] [µM]	Activity [8] [µM]
CC[C@H](C)[C@H](NC(=O)CN)C(=O)N[C@@H](C)C(=O)CCC(=O)N[C@@H](Cc1ccccc1)C(=O)N[C@@H](CC[C@H](CN)O[C@@H]1O[C@H](CO)[C@H](O)[C@H](O)[C@H]1O)C(=O)NCC(=O)N[C@@H](CCC(=O)O)C(=O)N[C@@H](CCC(N)=O)C(=O)NCC(=O)N1CCC[C@H]1C(=O)N[C@@H](CCCCN)C(=O)NCC(=O)N[C@@H](CCC(=O)O)C(=O)N[C@H](C(=O)O)[C@@H](C)O (H-GI[X2]F[X4]GEQGPKGET-OH)	0.8	0.8	4	0.8	0.8	0.8	4	4
CC[C@H](C)[C@H](NC(=O)CN)C(=O)N[C@@H](C)/C=C/CC(=O)N[C@@H](Cc1ccccc1)C(=O)N[C@@H](CC[C@H](CN)O[C@@H]1O[C@H](CO)[C@H](O)[C@H](O)[C@H]1O)C(=O)NCC(=O)N[C@@H](CCC(=O)O)C(=O)N[C@@H](CCC(N)=O)C(=O)NCC(=O)N1CCC[C@H]1C(=O)N[C@@H](CCCCN)C(=O)NCC(=O)N[C@@H](CCC(=O)O)C(=O)N[C@H](C(=O)O)[C@@H](C)O (H-GI[X5]F[X4]GEQGPKGET-OH)				20	20	20		
